In ChEMBL document CHEMBL3352188, “Synthesis, antimicrobial and molecular docking studies of enantiomerically pure N-alkylated β-amino alcohols from phenylpropanolamines” (2014):

How the values were obtained:
Pseudomonas aeruginosa [1] = assay: Antimicrobial activity against Pseudomonas aeruginosa MTCC 741 at 1 mg/disc after 24 hrs by disc diffusion assay; type: functional
Summary of the method: (§1)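 Disc diffusion on Mueller Hinton agar. Inoculum was grown in MHB for 24 h at 37 °C, swabbed onto the plates and dried for 10 min. Discs with 1 mg compound were left 30 min at room temperature for diffusion, then incubated at 37 °C for 24 h. Inhibition zone was read in mm; run twice. Solvent was the negative control, streptomycin the positive control.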

Candida albicans [2] = assay: Antimicrobial activity against Candida albicans MTCC 227 at 1 mg/disc after 24 hrs by disc diffusion assay; type: functional
Malassezia pachydermatis [3] = assay: Antimicrobial activity against Malassezia pachydermatis at 1 mg/disc after 24 hrs by disc diffusion assay; type: functional
Bacillus subtilis [4] = assay: Antimicrobial activity against Bacillus subtilis MTCC 441 after 24 hrs by two fold dilution method; type: functional; settings: MTCC 441, 24 h
Summary of the method: (§2)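 Broth two-fold serial dilution in 96-well plates from 1000 to 7.81 µg/mL, compound in DMSO (2%). Inoculum was grown in MHB for 24 h at 37 °C; plates were incubated 24 h at 37 °C. 5 µL of broth was spotted onto MHA; MIC was the lowest concentration with no visible growth on agar. Streptomycin was the positive control.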

Micrococcus luteus [5] = assay: Antimicrobial activity against Micrococcus luteus MTCC 106 after 24 hrs by two fold dilution method; type: functional; settings: MTCC 106, 24 h; summary of the method: as §2
Klebsiella aerogenes [6] = assay: Antimicrobial activity against Enterobacter aerogenes MTCC 111 after 24 hrs by two fold dilution method; type: functional; settings: MTCC 111, 24 h; summary of the method: as §2
Staphylococcus aureus [7] = assay: Antimicrobial activity against Staphylococcus aureus MTCC 96 after 24 hrs by two fold dilution method; type: functional; settings: MTCC 96, 24 h; summary of the method: as §2
Salmonella typhimurium [8] = assay: Antimicrobial activity against Salmonella typhimurium MTCC 1251 after 24 hrs by two fold dilution method; type: functional, Salmonella enterica subsp. enterica serovar Typhimurium; settings: Salmonella enterica, MTCC 1251, 24 h; summary of the method: as §2
Klebsiella pneumoniae [9] = assay: Antimicrobial activity against Klebsiella pneumoniae MTCC 109 after 24 hrs by two fold dilution method; type: functional; settings: MTCC 109, 24 h; summary of the method: as §2
Proteus vulgaris [10] = assay: Antimicrobial activity against Proteus vulgaris MTCC 1771 after 24 hrs by two fold dilution method; type: functional; settings: MTCC 1771, 24 h; summary of the method: as §2
Staphylococcus aureus [11] = assay: Antimicrobial activity against methicillin-resistant Staphylococcus aureus MTCC 96 after 24 hrs by two fold dilution method; type: functional; settings: MTCC 96, 24 h; summary of the method: as §2
[12] = tested on: Salmonella enterica subsp. enterica serovar Paratyphi B; assay: Antimicrobial activity against Salmonella paratyphi B after 24 hrs by two fold dilution method; type: functional; summary of the method: as §2
Shigella flexneri [13] = assay: Antimicrobial activity against Shigella flexneri MTCC 1457 after 24 hrs by two fold dilution method; type: functional; settings: MTCC 1457, 24 h; summary of the method: as §2
Pseudomonas aeruginosa [14] = assay: Antimicrobial activity against Pseudomonas aeruginosa MTCC 741 after 24 hrs by two fold dilution method; type: functional; settings: MTCC 741, 24 h; summary of the method: as §2
Candida albicans [15] = assay: Antimicrobial activity against Candida albicans MTCC 227 after 48 to 72 hrs by two fold dilution method; type: functional
Summary of the method: (§3)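 Yeast was grown in Sabouraud dextrose broth at 28 °C for 48 h and tested per CLSI reference methods. Two-fold serial dilutions from 1000 to 7.81 µg/mL, compound in DMSO (2%), in 96-well plates, incubated 48–72 h at 28 °C. MIC was the lowest concentration with no visible fungal growth. Ketoconazole was the positive control.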

Malassezia pachydermatis [16] = assay: Antimicrobial activity against Malassezia pachydermatis after 48 to 72 hrs by two fold dilution method; type: functional; summary of the method: as §3
Bacillus subtilis [17] = assay: Bactericidal activity against Bacillus subtilis MTCC 441 after 24 hrs by two fold dilution method; type: functional; settings: MTCC 441, 24 h
Summary of the method: (§4)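 Tubes held 5 mL MHB with two-fold dilutions from 1000 to 7.81 µg/mL and were inoculated with 5 × 10^5 to 1 × 10^6 cells in 0.1 mL MHB, incubated without shaking. Turbidity was checked at 20 h, tubes vortexed and re-incubated 4 h.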

Micrococcus luteus [18] = assay: Bactericidal activity against Micrococcus luteus MTCC 106 after 24 hrs by two fold dilution method; type: functional; settings: MTCC 106, 24 h; summary of the method: as §4
Klebsiella aerogenes [19] = assay: Bactericidal activity against Enterobacter aerogenes MTCC 111 after 24 hrs by two fold dilution method; type: functional; settings: MTCC 111, 24 h; summary of the method: as §4
Staphylococcus aureus [20] = assay: Bactericidal activity against Staphylococcus aureus MTCC 96 after 24 hrs by two fold dilution method; type: functional; settings: MTCC 96, 24 h; summary of the method: as §4
Salmonella typhimurium [21] = assay: Bactericidal activity against Salmonella typhimurium MTCC 1251 after 24 hrs by two fold dilution method; type: functional, Salmonella enterica subsp. enterica serovar Typhimurium; settings: Salmonella enterica, MTCC 1251, 24 h; summary of the method: as §4
Klebsiella pneumoniae [22] = assay: Bactericidal activity against Klebsiella pneumoniae MTCC 109 after 24 hrs by two fold dilution method; type: functional; settings: MTCC 109, 24 h; summary of the method: as §4
Proteus vulgaris [23] = assay: Bactericidal activity against Proteus vulgaris MTCC 1771 after 24 hrs by two fold dilution method; type: functional; settings: MTCC 1771, 24 h; summary of the method: as §4
Staphylococcus aureus [24] = assay: Bactericidal activity against methicillin-resistant Staphylococcus aureus MTCC 96 after 24 hrs by two fold dilution method; type: functional; settings: MTCC 96, 24 h; summary of the method: as §4
[25] = tested on: Salmonella enterica subsp. enterica serovar Paratyphi B; assay: Bactericidal activity against Salmonella paratyphi B after 24 hrs by two fold dilution method; type: functional; summary of the method: as §4
Shigella flexneri [26] = assay: Bactericidal activity against Shigella flexneri MTCC 1457 after 24 hrs by two fold dilution method; type: functional; settings: MTCC 1457, 24 h; summary of the method: as §4
Pseudomonas aeruginosa [27] = assay: Bactericidal activity against Pseudomonas aeruginosa MTCC 741 after 24 hrs by two fold dilution method; type: functional; settings: MTCC 741, 24 h; summary of the method: as §4
Candida albicans [28] = assay: Fungicidal activity against Candida albicans MTCC 227 after 48 to 72 hrs by two fold dilution method; type: functional
Malassezia pachydermatis [29] = assay: Fungicidal activity against Malassezia pachydermatis after 48 to 72 hrs by two fold dilution method; type: functional
Bacillus subtilis [30] = assay: Antimicrobial activity against Bacillus subtilis MTCC 441 at 1 mg/disc after 24 hrs by disc diffusion assay; type: functional; summary of the method: as §1
Micrococcus luteus [31] = assay: Antimicrobial activity against Micrococcus luteus MTCC 106 at 1 mg/disc after 24 hrs by disc diffusion assay; type: functional; summary of the method: as §1
Klebsiella aerogenes [32] = assay: Antimicrobial activity against Enterobacter aerogenes MTCC 111 at 1 mg/disc after 24 hrs by disc diffusion assay; type: functional; summary of the method: as §1
Staphylococcus aureus [33] = assay: Antimicrobial activity against Staphylococcus aureus MTCC 96 at 1 mg/disc after 24 hrs by disc diffusion assay; type: functional; summary of the method: as §1
Salmonella typhimurium [34] = assay: Antimicrobial activity against Salmonella typhimurium MTCC 1251 at 1 mg/disc after 24 hrs by disc diffusion assay; type: functional, Salmonella enterica subsp. enterica serovar Typhimurium; summary of the method: as §1
Klebsiella pneumoniae [35] = assay: Antimicrobial activity against Klebsiella pneumoniae MTCC 109 at 1 mg/disc after 24 hrs by disc diffusion assay; type: functional; summary of the method: as §1
Proteus vulgaris [36] = assay: Antimicrobial activity against Proteus vulgaris MTCC 1771 at 1 mg/disc after 24 hrs by disc diffusion assay; type: functional; summary of the method: as §1
Staphylococcus aureus [37] = assay: Antimicrobial activity against […] Staphylococcus aureus MTCC 96 at 1 mg/disc after 24 hrs by disc diffusion assay; type: functional; summary of the method: as §1
[38] = tested on: Salmonella enterica subsp. enterica serovar Paratyphi B; assay: Antimicrobial activity against Salmonella paratyphi B at 1 mg/disc after 24 hrs by disc diffusion assay; type: functional; summary of the method: as §1
Shigella flexneri [39] = assay: Antimicrobial activity against Shigella flexneri MTCC 1457 at 1 mg/disc after 24 hrs by disc diffusion assay; type: functional; summary of the method: as §1

Compound | inhibition zone (IZ) (Pseudomonas aeruginosa [1]) [mm] | inhibition zone (IZ) (Candida albicans [2]) [mm] | inhibition zone (IZ) (Malassezia pachydermatis [3]) [mm] | MIC (Bacillus subtilis [4]) [µg/mL] | MIC (Micrococcus luteus [5]) [µg/mL] | MIC (Klebsiella aerogenes [6]) [µg/mL] | MIC (Staphylococcus aureus [7]) [µg/mL] | MIC (Salmonella typhimurium [8]) [µg/mL] | MIC (Klebsiella pneumoniae [9]) [µg/mL] | MIC (Proteus vulgaris [10]) [µg/mL] | MIC (Staphylococcus aureus [11]) [µg/mL] | MIC [12] [µg/mL] | MIC (Shigella flexneri [13]) [µg/mL] | MIC (Pseudomonas aeruginosa [14]) [µg/mL] | MIC (Candida albicans [15]) [µg/mL] | MIC (Malassezia pachydermatis [16]) [µg/mL] | MBC (Bacillus subtilis [17]) [µg/mL] | MBC (Micrococcus luteus [18]) [µg/mL] | MBC (Klebsiella aerogenes [19]) [µg/mL] | MBC (Staphylococcus aureus [20]) [µg/mL] | also measured
CC(C)C[C@H](C)N[C@H](C)[C@@H](O)c1ccccc1.Cl | 11 | 13 | 12 | 250 | 250 | 250 | 250 | 500 | 250 | 125 | 125 | 250 | 250 | 250 | 250 | 250 | 250 | 500 | 250 | 250 | MBC (Salmonella typhimurium [21]): 500 µg/mL; MBC (Klebsiella pneumoniae [22]): 250 µg/mL; MBC (Proteus vulgaris [23]): 125 µg/mL; MBC (Staphylococcus aureus [24]): 250 µg/mL; MBC [25]: 500 µg/mL; MBC (Shigella flexneri [26]): 500 µg/mL; MBC (Pseudomonas aeruginosa [27]): 500 µg/mL; MFC (Candida albicans [28]): 250 µg/mL; MFC (Malassezia pachydermatis [29]): 250 µg/mL; inhibition zone (IZ) (Bacillus subtilis [30]): 12 mm; inhibition zone (IZ) (Micrococcus luteus [31]): 13 mm; inhibition zone (IZ) (Klebsiella aerogenes [32]): 12 mm; inhibition zone (IZ) (Staphylococcus aureus [33]): 13 mm; inhibition zone (IZ) (Salmonella typhimurium [34]): 10 mm; inhibition zone (IZ) (Klebsiella pneumoniae [35]): 13 mm; inhibition zone (IZ) (Proteus vulgaris [36]): 14 mm; inhibition zone (IZ) (Staphylococcus aureus [37]): 15 mm; inhibition zone (IZ) [38]: 10 mm; inhibition zone (IZ) (Shigella flexneri [39]): 10 mm
CC[C@H](N[C@H](C)[C@@H](O)c1ccccc1)c1ccccc1.Cl | 16 | 20 | 22 | 31.2 | 31.2 | 31.2 | 15.6 | 62.5 | 31.2 | 31.2 | 31.2 | 62.5 | 31.2 | 62.5 | 31.2 | 31.2 | 62.5 | 31.2 | 31.2 | 31.2 | MBC (Salmonella typhimurium [21]): 62.5 µg/mL; MBC (Klebsiella pneumoniae [22]): 62.5 µg/mL; MBC (Proteus vulgaris [23]): 62.5 µg/mL; MBC (Staphylococcus aureus [24]): 31.2 µg/mL; MBC [25]: 62.5 µg/mL; MBC (Shigella flexneri [26]): 62.5 µg/mL; MBC (Pseudomonas aeruginosa [27]): 125 µg/mL; MFC (Candida albicans [28]): 31.2 µg/mL; MFC (Malassezia pachydermatis [29]): 31.2 µg/mL; inhibition zone (IZ) (Bacillus subtilis [30]): 22 mm; inhibition zone (IZ) (Micrococcus luteus [31]): 23 mm; inhibition zone (IZ) (Klebsiella aerogenes [32]): 20 mm; inhibition zone (IZ) (Staphylococcus aureus [33]): 24 mm; inhibition zone (IZ) (Salmonella typhimurium [34]): 19 mm; inhibition zone (IZ) (Klebsiella pneumoniae [35]): 24 mm; inhibition zone (IZ) (Proteus vulgaris [36]): 20 mm; inhibition zone (IZ) (Staphylococcus aureus [37]): 22 mm; inhibition zone (IZ) [38]: 20 mm; inhibition zone (IZ) (Shigella flexneri [39]): 20 mm
